The values below come from ChEMBL document CHEMBL1800028, “Analogues of 4-[(7-Bromo-2-methyl-4-oxo-3H-quinazolin-6-yl)methylprop-2-ynylamino]-N-(3-pyridylmethyl)benzamide (CB-30865) as potent inhibitors of nicotinamide phosphoribosyltransferase (Nampt)” (J Med Chem, 2010).

Assay [1] concerns the target T1, Nicotinamide phosphoribosyltransferase (Homo sapiens, UniProt P43490). Kind of assay: Inhibition of nicotinamide phosphoribosyltransferase-catalyzed conversion of nicotinamide to nicotinamide mononucleotide. Summed up:
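Coupled-enzyme format: Nampt turnover of nicotinamide to NMN monitored through a downstream coupled reaction; IC50 determined.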
Target sequence in this assay (P43490 whole entry): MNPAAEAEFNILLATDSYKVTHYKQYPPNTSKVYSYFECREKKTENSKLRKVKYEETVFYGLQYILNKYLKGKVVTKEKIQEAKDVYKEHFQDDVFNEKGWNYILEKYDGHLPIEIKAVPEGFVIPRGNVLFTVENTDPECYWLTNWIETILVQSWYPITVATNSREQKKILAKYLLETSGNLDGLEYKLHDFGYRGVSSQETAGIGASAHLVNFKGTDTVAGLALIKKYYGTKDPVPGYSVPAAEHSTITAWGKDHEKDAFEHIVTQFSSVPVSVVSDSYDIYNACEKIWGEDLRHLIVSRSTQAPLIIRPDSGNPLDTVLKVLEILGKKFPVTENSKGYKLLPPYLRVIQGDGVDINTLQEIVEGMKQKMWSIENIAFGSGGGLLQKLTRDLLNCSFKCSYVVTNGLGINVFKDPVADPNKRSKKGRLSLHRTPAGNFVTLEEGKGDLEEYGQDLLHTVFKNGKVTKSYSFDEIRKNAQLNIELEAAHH

In assay [2] the target is T1, Nicotinamide phosphoribosyltransferase. Kind of assay: Inhibition of nicotinamide phosphoribosyltransferase-catalyzed conversion of nicotinamide to nicotinamide mononucleotide at 10 uM.
Target sequence in this assay (P43490 whole entry, looked up): as the sequence (P43490 whole entry) above
A further assay deals with WIL2. Kind of assay: Cytotoxicity against human W1L2 cells. The class given is functional, cell-based.
Assay [3] has as its system HCT-116. The experiment in a line: Cytotoxicity against human HCT116 cells after 72 hrs. The class given is functional. The procedure, abridged: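 HCT116 colon carcinoma cells treated with compound for 72 h; viability read out as cellular ATP levels.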
Assay [4] concerns the target T1, Nicotinamide phosphoribosyltransferase. The experiment in a line: Inhibition of Nampt activity in H2O2-induced DNA damage in human MCF10A cells stably transfected with PIK3CA (H1047R) assessed as loss of PARP activity. The assay is classed as cell-based. Particulars: MCF-10A.
Target sequence in this assay (P43490 whole entry, looked up): as the sequence (P43490 whole entry) above
Assay [5] concerns HCT-116. The experiment in a line: Cytotoxicity against human HCT116 cells after 72 hrs in presence of 10 uM exogenous nicotinic acid. The assay is classed as functional, cell-based. Particulars: HCT-116, 72 h. Summed up:
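HCT116 colon carcinoma cells treated for 72 h with compound plus 10 μM exogenous nicotinic acid to test whether killing depends on Nampt; viability read out as cellular ATP levels.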

In another assay the target is Thymidylate synthase (Homo sapiens, UniProt P04818). The experiment in a line: Inhibition of thymidylate synthase.
Thymidylate synthase, sequence (P04818 whole entry): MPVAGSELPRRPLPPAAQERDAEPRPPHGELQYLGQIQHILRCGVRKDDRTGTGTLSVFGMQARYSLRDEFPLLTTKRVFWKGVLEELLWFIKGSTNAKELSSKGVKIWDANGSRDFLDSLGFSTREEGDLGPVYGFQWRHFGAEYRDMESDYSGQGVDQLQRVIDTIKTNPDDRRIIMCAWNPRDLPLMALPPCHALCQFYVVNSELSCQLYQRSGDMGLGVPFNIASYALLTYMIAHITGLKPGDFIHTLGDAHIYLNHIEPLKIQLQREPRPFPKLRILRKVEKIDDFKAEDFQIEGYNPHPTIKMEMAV
Assay [6] deals with T1, Nicotinamide phosphoribosyltransferase. The experiment in a line: Inhibition of nicotinamide phosphoribosyltransferase-catalyzed conversion of nicotinamide to nicotinamide mononucleotide relative to untreated enzyme. Conditions: concentration not given here.
Target sequence in this assay (P43490 whole entry, looked up): as the sequence (P43490 whole entry) above
Assay [7] has the same target. The experiment in a line: Inhibition of nicotinamide phosphoribosyltransferase-mediated decrease in cellular NAD level.
Target sequence in this assay (P43490 whole entry): as above

Active and inactive are the calls of the source. No cut-off for these calls is given here.

Usually IC50 stands for the point on the concentration scale where inhibition reaches its midpoint. A low value points to higher potency. In general, inhibition refers to the percentage by which the read-out fell short of the control. `C#CCN(Cc1ccc2nc(C)n(C)c(=O)c2c1)c1ccc(C(=O)NCC2CCCNC2)cc1` (configuration not stated): the 50% inhibitory concentration (IC50) in [1] is greater than 10000 nM. Also, the inhibition entry in assay [2] was “inactive”.
What is called EC50 is the concentration that produces a half-maximal response. Regarding `C#CCN(Cc1cc2c(O)nc(C)nc2cc1Br)c1ccc(C(=O)NCc2cccnc2)cc1`, the concentration for a half-maximal effect (EC50) in the assay on WIL2 was 2.8 nM.
In the case of `C#CCN(Cc1cc2c(=O)n(C)c(CN3CCN(C)CC3)nc2cc1Cl)c1ccc(C(=O)NCc2cccnc2)cc1`, it took 0.31 nM to reach half-maximal inhibition in assay [1] (IC50). For the same compound, in the assay with HCT-116 [3], the Activity was 0.00046 µM. For the same compound, in assay [4], the inhibitory concentration came out at 5e-05 µM. Moreover, it took 0.49 nM to reach a half-maximal effect in the assay on WIL2 (EC50).
As for `CC(C)CCN(Cc1ccccc1Cl)c1ccc(C(=O)NCc2cccnc2)cc1`, half-maximal inhibition in assay [1] (IC50) required 6.1 nM. In addition, the Activity in the assay with HCT-116 [3] was 0.39 µM. Besides, in the assay with HCT-116 [5], the EC50 is greater than 10000 nM. The inhibitory concentration in assay [4] came out at 0.0079 µM.
Turning to `CC(C)=CCN(Cc1cc2c(=O)n(C)cnc2cc1Cl)c1ccc(C(=O)NCc2cccnc2)cc1`, inhibition in assay [1] was half-maximal at 2.6 nM (IC50). The Activity in the assay on HCT-116 [3] was determined as 0.0073 µM. In addition, the half-maximal effective concentration (EC50) in the assay on HCT-116 [5] is greater than 10000 nM. In addition, in assay [4], the inhibitory concentration was 0.0005 µM.
The corresponding values for `Cn1cnc2cc(Cl)c(CN(CC(N)=O)c3ccc(C(=O)NCc4cccnc4)cc3)cc2c1=O` are 56 nM, greater than 10 µM, greater than 10000 nM and greater than 1 µM.
Compound `C#CCN(Cc1cc2c(=O)[nH]c(C)nc2cc1Br)c1ccc(C(=O)NCc2ccncc2)cc1` registered a 50% inhibitory concentration (IC50) at Thymidylate synthase of 156 nM.
For `C#CCN(Cc1cc2c(=O)[nH]c(C)nc2cc1Br)c1ccc(C(=O)NCc2ccccn2)cc1`, the inhibition in [6] is 90%. The compound further registered an IC50 on Thymidylate synthase of 156 nM.
As for `C#CCN(Cc1ccccc1Cl)c1ccc(C(=O)NCc2cccnc2)cc1`, half-maximal inhibition in [1] (IC50) was put at 4.2 nM. In the assay with HCT-116 [3], this compound gave an Activity of 2.4 µM. Moreover, the EC50 in the assay on HCT-116 [5] is greater than 10000 nM. The inhibitory concentration in assay [4] stood at 0.15 µM.
On to `O=C(CCCCCCCn1cc(-c2cccnc2)nn1)Nc1ccccc1-c1ccccc1`, for which the IC50 in assay [7] was found to be 3 nM.
